Source: ChEMBL document CHEMBL1137537, “Novel oxotremorine-related heterocyclic derivatives: Synthesis and in vitro pharmacology at the muscarinic receptor subtypes” (Bioorg Med Chem, 2007)

Key:
[1] = target: T1, Muscarinic acetylcholine receptor M5 (Homo sapiens, UniProt P08912); assay: Displacement of [3H]QNB from human muscarinic M5 receptor expressed in CHO cells; assay type: cell-based
T1 sequence (P08912 whole entry): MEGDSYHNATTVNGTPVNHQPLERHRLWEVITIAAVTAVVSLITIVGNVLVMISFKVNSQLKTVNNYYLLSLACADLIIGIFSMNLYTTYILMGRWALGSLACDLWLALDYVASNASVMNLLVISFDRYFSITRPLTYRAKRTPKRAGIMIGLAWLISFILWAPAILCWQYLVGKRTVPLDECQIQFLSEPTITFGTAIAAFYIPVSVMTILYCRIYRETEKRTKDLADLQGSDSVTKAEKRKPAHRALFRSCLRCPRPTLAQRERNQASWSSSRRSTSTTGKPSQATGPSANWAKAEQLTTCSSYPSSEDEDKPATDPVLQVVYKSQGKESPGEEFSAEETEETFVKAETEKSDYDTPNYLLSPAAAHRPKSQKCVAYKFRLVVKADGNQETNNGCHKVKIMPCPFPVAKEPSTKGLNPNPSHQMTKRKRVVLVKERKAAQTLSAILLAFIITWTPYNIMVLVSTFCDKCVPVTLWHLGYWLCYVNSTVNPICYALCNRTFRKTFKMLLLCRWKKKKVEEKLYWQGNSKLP

[2] = target: T2, Muscarinic acetylcholine receptor M2 (Homo sapiens, UniProt P08172); assay: Displacement of [3H]QNB from human muscarinic M2 receptor expressed in CHO cells; assay type: cell-based
T2 sequence (P08172 whole entry): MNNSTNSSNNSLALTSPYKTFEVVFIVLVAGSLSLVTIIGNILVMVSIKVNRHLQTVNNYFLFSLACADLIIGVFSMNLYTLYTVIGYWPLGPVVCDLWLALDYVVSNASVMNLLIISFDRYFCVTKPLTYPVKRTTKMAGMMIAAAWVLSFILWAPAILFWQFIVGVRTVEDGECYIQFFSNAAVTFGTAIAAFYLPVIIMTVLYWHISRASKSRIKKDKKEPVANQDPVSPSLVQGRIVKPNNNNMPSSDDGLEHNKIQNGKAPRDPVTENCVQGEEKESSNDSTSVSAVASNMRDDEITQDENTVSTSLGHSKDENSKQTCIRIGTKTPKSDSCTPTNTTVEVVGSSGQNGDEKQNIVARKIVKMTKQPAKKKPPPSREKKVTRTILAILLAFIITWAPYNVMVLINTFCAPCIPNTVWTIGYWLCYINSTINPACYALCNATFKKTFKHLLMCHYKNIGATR
Summary of the method: (§1)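 Membranes (10-50 µg protein) from stable CHO lines expressing human m2-m5, competed against 180 pM [3H]QNB in 50 mM Tris-HCl pH 7.4 with 1% DMSO; 120 min at 25 °C to equilibrium; nonspecific binding with 0.5 µM atropine; GF-C filtration, scintillation counting; IC50 by logistic fit, Ki via Cheng–Prusoff using saturation-derived KD (5–2500 pM [3H]QNB).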

[3] = target: T3, Muscarinic acetylcholine receptor M3 (Cavia porcellus, UniProt Q8VH26); assay: Agonist activity at muscarinic M3 receptor in guinea-pig ileum; assay type: functional, tissue-based
Summary of the method: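 Guinea-pig ileal segments 2–3 cm, 1.0 g tension, 37 °C Krebs-Henseleit with carbogen, 45 min equilibration; isometric contractions to cumulative agonist concentrations; pEC50 by least-squares linear regression; mean of 6-8 experiments.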

[4] = target: T4, Muscarinic acetylcholine receptor M4 (Homo sapiens, UniProt P08173); assay: Displacement of [3H]QNB from human muscarinic M4 receptor expressed in CHO cells; assay type: cell-based; summary of the method: as §1
T4 sequence (P08173 whole entry): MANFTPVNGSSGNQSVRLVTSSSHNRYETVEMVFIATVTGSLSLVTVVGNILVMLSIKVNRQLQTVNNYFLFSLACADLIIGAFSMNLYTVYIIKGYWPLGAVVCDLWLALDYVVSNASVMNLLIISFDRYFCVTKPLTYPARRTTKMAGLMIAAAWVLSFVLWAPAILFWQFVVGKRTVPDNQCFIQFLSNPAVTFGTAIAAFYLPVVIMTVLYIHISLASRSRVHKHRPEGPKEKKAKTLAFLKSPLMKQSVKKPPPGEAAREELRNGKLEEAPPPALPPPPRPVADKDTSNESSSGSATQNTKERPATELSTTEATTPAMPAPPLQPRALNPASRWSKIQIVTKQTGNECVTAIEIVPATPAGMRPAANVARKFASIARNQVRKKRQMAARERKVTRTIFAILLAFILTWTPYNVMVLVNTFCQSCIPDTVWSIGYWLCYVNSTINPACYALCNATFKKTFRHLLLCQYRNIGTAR

[5] = Agonist activity at muscarinic M1 receptor in electrically stimulated New Zealand rabbit vas deferens; assay type: functional, tissue-based; settings: Oryctolagus cuniculus
[6] = target: Muscarinic acetylcholine receptor M3 (Homo sapiens, UniProt P20309); assay: Displacement of [3H]QNB from human muscarinic M3 receptor expressed in CHO cells; assay type: cell-based
Oryctolagus cuniculus = species: Oryctolagus cuniculus; assay: Intrinsic activity at muscarinic M1 receptor in electrically stimulated New Zealand rabbit vas deferens relative to McN-A-343; assay type: tissue-based
Summary of the method: (§2)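 Intrinsic activity as ratio of compound's maximal response to that of reference full agonist (McN-A-343 for vas deferens, bethanechol for atrium and ileum), from cumulative concentration–response curves; mean of 6-8 experiments.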

[7] = target: Muscarinic acetylcholine receptor M3 (Cavia porcellus) (UniProt Q8VH26); assay: Intrinsic activity at muscarinic M3 receptor in guinea-pig ileum relative to benthanechol; assay type: tissue-based; summary of the method: as §2
[8] = target: T3, Muscarinic acetylcholine receptor M3; assay: Binding affinity to muscarinic M3 receptor in guinea-pig ileum; assay type: tissue-based
Summary of the method: (§3)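 Apparent affinity pKD: for full agonists by receptor inactivation with phenoxybenzamine (1-10 µM, 20-30 min); for partial agonists by McKay's method comparing curves with reference full agonist; mean of 6-8 experiments.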

[9] = Binding affinity to muscarinic M2 receptor in electrically stimulated guinea-pig left atrium; assay type: tissue-based, Cavia porcellus, Cardiac atrium; summary of the method: as §3
[10] = target: T5, Muscarinic acetylcholine receptor M1 (Homo sapiens, UniProt P11229); assay: biochemical; assay type: cell-based, CHO
T5 sequence (P11229 whole entry): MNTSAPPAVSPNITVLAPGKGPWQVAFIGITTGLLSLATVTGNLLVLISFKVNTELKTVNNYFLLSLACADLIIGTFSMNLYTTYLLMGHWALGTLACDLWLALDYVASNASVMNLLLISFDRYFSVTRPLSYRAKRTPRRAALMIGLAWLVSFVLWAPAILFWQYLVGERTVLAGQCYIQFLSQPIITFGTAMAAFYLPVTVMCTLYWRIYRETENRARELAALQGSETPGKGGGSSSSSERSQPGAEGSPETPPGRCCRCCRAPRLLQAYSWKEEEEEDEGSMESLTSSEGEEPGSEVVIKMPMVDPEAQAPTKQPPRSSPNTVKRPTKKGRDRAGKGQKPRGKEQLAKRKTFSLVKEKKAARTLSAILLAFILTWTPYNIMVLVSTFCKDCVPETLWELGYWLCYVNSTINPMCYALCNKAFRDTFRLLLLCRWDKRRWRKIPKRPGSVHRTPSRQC

Cavia porcellus = species: Cavia porcellus; assay: Intrinsic activity at muscarinic M2 receptor in electrically stimulated guinea-pig left atrium relative to benthanechol; assay type: tissue-based; settings: Cardiac atrium; summary of the method: as §2
[11] = Agonist activity at muscarinic M2 receptor in electrically stimulated guinea-pig left atrium; assay type: functional, tissue-based; settings: Cavia porcellus, Cardiac atrium
[12] = Binding affinity to muscarinic M1 receptor in electrically stimulated New Zealand rabbit vas deferens; assay type: tissue-based, Oryctolagus cuniculus; summary of the method: as §3
[13] = Antagonist activity at muscarinic M1 receptor in electrically stimulated New Zealand rabbit vas deferens; assay type: functional, Oryctolagus cuniculus
Summary of the method: (§4)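 Antagonist mode: after 30 min incubation with test compound (10 nM–100 µM), concentration–response curve to full agonist (bethanechol or McN-A-343) repeated; pKB as molar concentration giving twofold EC50 shift, Furchgott's method; mean of 6-8 experiments.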

[14] = target: Muscarinic acetylcholine receptor M3 (Cavia porcellus) (UniProt Q8VH26); assay: Antagonist activity at muscarinic M3 receptor in guinea-pig ileum; assay type: functional, tissue-based; summary of the method: as §4

T3 sequence (Q8VH26 whole entry): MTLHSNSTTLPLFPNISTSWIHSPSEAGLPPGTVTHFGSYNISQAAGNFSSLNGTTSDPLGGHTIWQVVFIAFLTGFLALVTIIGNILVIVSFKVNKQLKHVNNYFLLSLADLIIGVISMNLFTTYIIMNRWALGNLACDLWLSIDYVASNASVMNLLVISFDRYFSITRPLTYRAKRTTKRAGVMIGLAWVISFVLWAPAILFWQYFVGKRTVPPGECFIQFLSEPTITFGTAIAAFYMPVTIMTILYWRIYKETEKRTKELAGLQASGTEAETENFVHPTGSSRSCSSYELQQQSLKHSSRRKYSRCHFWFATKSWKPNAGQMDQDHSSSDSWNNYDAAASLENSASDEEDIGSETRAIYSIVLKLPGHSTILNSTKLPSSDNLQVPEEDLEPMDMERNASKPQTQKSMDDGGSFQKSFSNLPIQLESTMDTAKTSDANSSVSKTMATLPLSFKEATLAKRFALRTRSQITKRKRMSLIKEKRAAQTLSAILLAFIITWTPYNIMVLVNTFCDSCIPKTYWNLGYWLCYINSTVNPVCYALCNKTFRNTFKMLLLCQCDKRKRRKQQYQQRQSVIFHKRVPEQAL
Chain of Muscarinic acetylcholine receptor M3 (Cavia porcellus) (Q8VH26 1-587): as the sequence (Q8VH26 whole entry) above
Chain of Muscarinic acetylcholine receptor M3 (Homo sapiens, UniProt P20309) (P20309 whole entry): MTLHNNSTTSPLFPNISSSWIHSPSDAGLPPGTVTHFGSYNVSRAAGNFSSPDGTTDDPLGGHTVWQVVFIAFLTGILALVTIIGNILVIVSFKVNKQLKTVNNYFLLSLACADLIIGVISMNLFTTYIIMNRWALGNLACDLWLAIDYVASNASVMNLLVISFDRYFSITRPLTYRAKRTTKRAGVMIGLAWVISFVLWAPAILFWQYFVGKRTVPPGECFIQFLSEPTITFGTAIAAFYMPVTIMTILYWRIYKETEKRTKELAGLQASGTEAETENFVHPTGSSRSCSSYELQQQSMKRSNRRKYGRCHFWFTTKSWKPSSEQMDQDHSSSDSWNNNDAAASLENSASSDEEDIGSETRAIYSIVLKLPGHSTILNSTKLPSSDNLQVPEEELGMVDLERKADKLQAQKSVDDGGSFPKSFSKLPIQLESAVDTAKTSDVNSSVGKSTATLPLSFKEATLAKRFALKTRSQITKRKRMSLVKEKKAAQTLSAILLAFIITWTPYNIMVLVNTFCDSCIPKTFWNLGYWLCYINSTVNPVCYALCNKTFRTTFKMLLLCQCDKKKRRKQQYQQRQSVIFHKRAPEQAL

| Structure (SMILES) | Ki [1] [µM] | Ki [2] [µM] | EC50 [3] [µM] | Ki [4] [µM] | EC50 [5] [µM] | Ki [6] [µM] | Intrinsic activity (Oryctolagus cuniculus) | Intrinsic activity [7] | Kd [8] [µM] | pKd [9] | Ki [10] [µM] | Intrinsic activity (Cavia porcellus) | EC50 [11] [µM] | pKd [12] | pKb [13] | pKb [14] |
| --- | --- | --- | --- | --- | --- | --- | --- | --- | --- | --- | --- | --- | --- | --- | --- | --- |
| O=C1CCON1CC#CCN1CCc2ccccc2C1 | > 10 | > 10 | – | – | – | – | – | – | – | – | – | – | – | – | – | – |
| CN(C)CC#CCOc1cc(-c2ccccc2)on1 | > 10 | > 10 | – | – | – | – | – | – | – | – | – | – | – | – | – | – |
| Cc1cc(OCC#CC[N+](C)(C)C)no1.[I-] | 6.31 | 0.05 | 0.00724 | 0.682 | 0.0398 | 3.99 | 0.9 | 1 | 0.676 | 7.03 | > 10 | 1 | 0.00661 | 6.97 | – | – |
| O=C1CCON1CC#CCN1C2CCCC1CC2 | > 10 | > 10 | – | – | – | – | – | – | – | – | – | – | – | – | – | – |
| C(#CCN1CCCCC1)COC1=NOCC1.O=C(O)C(=O)O | 5.14 | 0.876 | 1.78 | 6.04 | – | 3.92 | 0 | 1 | 21.9 | 6.22 | 4.55 | 0.6 | 1.1 | – | 5.91 | – |
| O=C1CCON1CC#CCN1CCCC1 | 0.51 | 0.07 | – | 0.222 | – | 0.392 | – | – | – | – | 0.905 | – | – | – | – | – |
| Cc1cc(OCC#CC[N+]2(C)CCCC2)no1.[I-] | 7.51 | 2.04 | 0.55 | 5.93 | – | 7.39 | 0 | 0.9 | 1.66 | 6.72 | 7.68 | 1 | 0.251 | – | 6.01 | – |
| C(#CCN1CCc2ccccc2C1)COC1=NOCC1 | > 10 | > 10 | – | – | – | – | – | – | – | – | – | – | – | – | – | – |
| C[N+]1(CC#CCN2OCCC2=O)CCCCC1 | > 10 | > 10 | – | – | – | – | – | – | – | – | – | – | – | – | – | – |
| C[N+]1(CC#CCOC2=NOCC2)CCc2ccccc2C1 (centres undefined) | 5.66 | 0.474 | – | 2.26 | – | 0.887 | – | – | – | – | 6.96 | – | – | – | – | – |
| C(#CCOc1ccon1)CO/N=C1\CN2CCC1CC2.O=C(O)/C=C/C(=O)O | – | – | 1.02 | – | – | – | 0 | 0.9 | 3.63 | 5.97 | – | 0.7 | 3.09 | – | 5.85 | – |
| C(#CCN1CCCC1)COc1cc(-c2ccccc2)on1 | 6.88 | > 10 | – | 5.48 | 44.7 | 4.01 | 1 | 0 | – | – | 6.14 | 0.6 | 21.9 | – | – | 4.94 |
